aSyn 5UTR inh = MLPCN primary screen, SNCA 5' untranslated region | alpha-synuclein 5'UTR reporter, inhibitor activity | inhibition, % (tested at 7.5 µM) | 300,000 compounds, 0.82% hits; in the data active = inhibition above about 60%; inconclusive = no clear call, values can overlap the other calls;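 also: H4 neuroglioblastoma cells stably carrying SNCA 5'UTR luciferase fusion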
T cruzi repl = blocks replication of Trypanosoma cruzi | inhibition, % (test concentration not listed) | AID 1885 | 300,000 compounds, 1.4% hits | T. cruzi beta-gal in NIH3T3, luminescence, 90 h;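 active = mean inhibition across valid replicates above about 55%, limit read from the data; inconclusive = mean below that limit but half or more replicates reach it; inactive = mean below it, under half of replicates reach it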;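 also: signal also drops with host cell toxicity which is not excluded here; higher percent means less beta-gal luminescence so fewer parasites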
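Test system: β-gal T. cruzi (Tulahuen C4) inside NIH/3T3 cells / Quantity: 5,000 cells/well / Measured by: luminescence from GalScreen with 0.05% NP40, read after 60 min / Medium: DMEM plus 2% FBS / Measure: parasite load inhibition, % / Reagent: Tulahuen C4 trypomastigotes, 5000/well / Schedule: co-culture of at least 90 h after 3 h attachment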
SKKanGAS inh = inhibitors of SKKanGAS S. pyogenes growth in kanamycin (SK-promoter or general growth effect); BacTiter-Glo, 6 h; inhibition, % at 7.5 µM; 300,000 compounds, 1.3% hits; AID 1662;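 active = mean replicate score, as percent of positive control median, at least 50; inconclusive = mean below 50 but one replicate at or above 50; inactive = mean and every replicate below 50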;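 also: strain carries kanamycin resistance gene driven by streptokinase promoter and grows in 40 µg/ml kanamycin; loss of luminescence reflects streptokinase promoter inhibition or plain growth inhibition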
CSC inhib = blocks cancer stem cells | inhibition, % at 7.5 µM | cancer stem cell-like cells viability, luminescence | 300,000 compounds, 1.1% hits; in the data active = inhibition above about 75%; inconclusive = no clear call, values can overlap the other calls; tested in HMLE shEcad cells
Mdm2-MdmX inh = disrupts the human Mdm2-MdmX interaction | O15151+Q00987 | SaOS-2 split-luciferase Mdm2/MdmX complementation, luminescence | inhibition, % at 8 µM | 330,000 compounds, 3% hits | AID 485346;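 active = inhibition of at least 50% at 8 µM in the primary screen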
Target sequence (O15151 whole entry, looked up): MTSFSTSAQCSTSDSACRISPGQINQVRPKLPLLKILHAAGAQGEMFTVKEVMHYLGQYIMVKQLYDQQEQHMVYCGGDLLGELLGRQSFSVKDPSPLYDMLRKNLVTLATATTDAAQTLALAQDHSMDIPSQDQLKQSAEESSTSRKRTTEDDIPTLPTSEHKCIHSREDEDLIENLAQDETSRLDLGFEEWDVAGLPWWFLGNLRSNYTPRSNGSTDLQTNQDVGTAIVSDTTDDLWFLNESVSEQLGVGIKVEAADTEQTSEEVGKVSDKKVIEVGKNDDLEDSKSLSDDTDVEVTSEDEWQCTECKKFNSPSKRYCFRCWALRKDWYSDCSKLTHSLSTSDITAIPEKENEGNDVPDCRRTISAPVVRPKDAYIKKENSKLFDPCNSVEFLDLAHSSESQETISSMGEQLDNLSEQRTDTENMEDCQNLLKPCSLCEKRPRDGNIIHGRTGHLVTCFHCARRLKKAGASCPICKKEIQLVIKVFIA
Target sequence (Q00987 whole entry, looked up): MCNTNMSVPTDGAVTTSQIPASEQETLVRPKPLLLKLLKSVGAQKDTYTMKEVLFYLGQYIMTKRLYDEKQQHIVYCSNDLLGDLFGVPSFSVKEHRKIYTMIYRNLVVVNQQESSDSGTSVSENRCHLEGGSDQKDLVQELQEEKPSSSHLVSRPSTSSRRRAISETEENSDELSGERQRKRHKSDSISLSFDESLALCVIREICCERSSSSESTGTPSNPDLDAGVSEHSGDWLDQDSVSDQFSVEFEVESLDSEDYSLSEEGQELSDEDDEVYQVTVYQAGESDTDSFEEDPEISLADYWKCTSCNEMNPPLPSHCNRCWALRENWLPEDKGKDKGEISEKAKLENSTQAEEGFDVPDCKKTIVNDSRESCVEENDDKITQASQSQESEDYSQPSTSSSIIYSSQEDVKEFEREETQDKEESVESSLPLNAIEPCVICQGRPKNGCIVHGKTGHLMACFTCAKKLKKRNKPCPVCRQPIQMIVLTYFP
Mdm2-MdmX conf = human Mdm2/MdmX binding inhibition, confirmed | luminescent assay | shares compounds with Mdm2-MdmX inh | AID 489028 | 10,000 compounds, 55% hits | inhibition, % at 8 µM; in the data active = inhibition above about 40%
Full FLuc ctr = counter-screen for Mdm2/MdmX inhibitors: full-length luciferase; shares compounds with Mdm2-MdmX inh; SaOS-2 full-length luciferase counterscreen, luminescence; inhibition, % at 8 µM; 6,200 compounds, 77% hits; AID 504607;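 active = mean inhibition at 8 µM reaching about 37%, which flags the compound as non-specific, limit read from the data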;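 also: p53-null SaOS-2 cells with luciferase driven by a doxycycline-inducible promoter; compound on cells about two nights before reading with doxycycline added after day one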
Hits are given with their value; - = inactive; ? = inconclusive; . = no result shown. Shown are actives, neighbours in structure and some others; about 5.4% of the full set was active somewhere.

SMILES	aSyn 5UTR inh	T cruzi repl	SKKanGAS inh	CSC inhib	Mdm2-MdmX inh	Mdm2-MdmX conf	others
Cc1cc(C)cc(C(=O)NC(=S)Nc2cccnc2)c1	-	-	-	-	-	.
COc1cc(/C=N/NC(=O)c2ccc(COc3cc(C)ccc3C(C)C)cc2)cc(OC)c1O	-	-	-	-	-	.
Cc1ccc(S(=O)(=O)Nc2ccc3c(c2)C(=O)N([C@H](C)CO)C[C@H](C)[C@@H](CN(C)Cc2ccccc2)O3)cc1	.	.	.	-	-	.
CN(c1cccc(Cl)c1)S(=O)(=O)c1cccc(C(=O)Nc2nc3ccccc3[nH]2)c1	-	-	90	-	81	-	Full FLuc ctr=58
COc1ccccc1/C=C/C(=O)OCC(=O)NCc1ccco1	-	-	-	-	-	.
Cc1ccc2nc(Cl)c3nnnn3c2c1	-	-	-	?	97	90	Full FLuc ctr=-
COc1ccc(Br)cc1C(C[N+](=O)[O-])c1c(N)n(C)c(=O)n(C)c1=O (stereo not given)	-	-	-	83	50	-
O=C(Nc1ccccc1)NC1CCN(Cc2c(F)cccc2Cl)CC1	-	-	-	-	-	.
CN1CCN(c2ccccc2NC(=O)c2ccc(Br)o2)CC1	-	-	-	-	-	.
O=C(Cn1cnc2cc([N+](=O)[O-])ccc2c1=O)NC1CCS(=O)(=O)C1 (stereo not given)	-	-	-	-	-	.
COc1ccc(N=CC2=C(Nc3ccc(OC)cc3)c3c(C)nn(-c4ccccn4)c3CC2)cc1	.	.	.	.	90	72	Full FLuc ctr=-
CC(=O)Nc1ccc(SCC(=O)c2cc(C)n(-c3ccccc3)c2C)cc1	-	-	-	83.6	65.4	79.1	Full FLuc ctr=93.7
COc1ccc(N2CCc3c(C)nc4c(OC)cc(OC)cc4c32)cc1	-	72.6	-	.	50.5	-
Cc1ccc(C(NC(=O)NC(C)c2ccccc2)C(Cl)(Cl)Cl)cc1F (stereo not given)	-	-	57	-	55	58	Full FLuc ctr=40
CCc1ccn2cc(-c3cc(-c4ccccc4)no3)nc2c1	94.4	-	-	-	65.7	67.0	Full FLuc ctr=95.2
Cc1cccc(CSC(Nc2ccc(F)cc2)=C(C#N)C#N)c1	-	-	-	-	94.2	88.8	Full FLuc ctr=50.0
COc1ccc(S(=O)(=O)NCCSCc2cccs2)cc1	-	-	-	-	-	.
COc1ccc(NC(=O)CN2CCN(C3c4ccccc4-c4ccccc43)CC2)c(OC)c1	-	-	-	-	94	-
O=C(CCN1C(=O)/C(=C/c2ccc(Cl)cc2)SC1=S)NC1C=CS(=O)(=O)C1 (stereo not given)	-	-	-	-	59	-
CCOc1cc(CNCC(C)C)cc(Cl)c1OCc1ccccc1	-	-	-	.	-	.
Cc1ccc2sc(N(CCCN(C)C)C(=O)CCS(=O)(=O)c3ccccc3)nc2c1C	-	63	-	-	60	57	Full FLuc ctr=-
COc1ccc(NC(=O)c2cc(-c3ccc4c(c3)OCO4)on2)cc1OC	-	-	-	-	67.9	44.8	Full FLuc ctr=97.1
COc1ccc2cc3c(N)nn(C(=O)c4ccc(F)cc4)c3nc2c1	-	-	-	-	82.3	89.0	Full FLuc ctr=46.6
Cc1cccc(C(=O)N[C@H](C(=O)Nc2nnc(C3CC3)s2)C(C)C)c1	-	-	-	-	-	.
O=C(CSc1ccccn1)Nc1nonc1[N+](=O)[O-]	-	-	?	.	94.9	79.8	Full FLuc ctr=-
SMILES	aSyn 5UTR inh	T cruzi repl	SKKanGAS inh	CSC inhib	Mdm2-MdmX inh	Mdm2-MdmX conf	others
CCCCc1ccc(NC(=S)NCc2ccc(OC)cc2)cc1	-	-	-	.	-	.
Cc1nn(CCCC(=O)Nc2cc(Oc3ccc(F)cc3)cc([N+](=O)[O-])c2)c(C)c1[N+](=O)[O-]	-	-	-	-	-	.
CCCCNc1c(-c2ccc(Sc3ccc(OC)cc3)cc2)nc2cc(C)ccn12	.	.	.	-	80	-
COc1cc(CCC(=O)NCc2ccc(F)cc2)cc(OC)c1OC	-	-	-	-	-	.
CCOc1nc(NCCN2CCOCC2)nc(Nc2ccc([N+](=O)[O-])cc2)n1	-	-	-	-	-	.
CC1CCC(C(C)C)C(OCC(O)CNC(C)(C)C)C1 (stereo not given)	-	-	-	-	-	.
O=C(CC(=O)Nc1cccc(Cl)c1Cl)Nc1cccc(Cl)c1Cl	-	-	-	-	-	.
O=C(CN1CCN(Cc2ccc(Cl)cc2)CC1)N/N=C/C=C/c1ccccc1[N+](=O)[O-]	-	-	-	-	-	.
CCOC(=O)C(Cc1ccccc1)NC(=O)Cn1nnc(-c2ccc(SC)cc2)n1 (stereo not given)	-	-	-	-	-	.
Cc1ccc(S(=O)(=O)N2CCC3(CC2)OCCN3S(=O)(=O)c2c(C)cc(C)cc2C)cc1	-	-	-	-	-	.
C(=C\n1nnc2ccccc21)/c1ccc[nH]1	-	-	-	-	-	.
CCOc1cc(/C=N/Nc2nc(Nc3ccccc3)nc(N3CCCCC3)n2)ccc1OCC(=O)O	-	-	-	-	-	.
Cc1c(C(=O)N/N=C/c2ccccc2)[nH]c2ccc(Cl)cc12	-	-	-	-	57.5	51.2	Full FLuc ctr=59.3
CCOC(=O)c1ccc(Nc2nc(C(=O)OCC)nc3ccccc23)cc1	-	-	-	-	-	.
COc1ccc(-c2ccc(N(C)C)cc2)cc1[C@H]1[C@@H]2C=CCC[C@@]2(C)C(=O)N1Cc1ccccc1	-	-	-	-	-	.
COc1ccc(CC(=O)Oc2ccc(Br)cc2F)cc1S(=O)(=O)N1CCOCC1	-	-	-	-	-	.
COc1cccc(/C=N/Nc2nc(Nc3ccccc3)nc(-n3nc(C)cc3C)n2)c1O	-	-	98.2	-	56.6	-
COCCn1c(=NC(=O)CSCC(=O)Nc2cc(C)on2)sc2cc(C(=O)OC)ccc21	-	-	-	-	-	.
C[C@]12C(=O)N(c3ccc(C(F)(F)F)cc3)C(=O)N1[C@@H]1c3ccccc3OC[C@@H]1[C@H]2c1ccccc1	-	-	-	-	50	50	Full FLuc ctr=74
CSc1ccc(-c2nnn(CC(=O)NCc3ccccc3)n2)cc1	-	-	-	-	-	-
Oc1c(N=NC(=S)Nc2ccccc2F)c2ccccc2n1Cc1cccc(Cl)c1	-	57	52	-	59	-
O=c1c2ccccc2[nH]c(=S)n1CCCN1CCN(c2ccccc2)CC1	-	58	-	-	80	43	Full FLuc ctr=63
CCN1C(=NCC(C)C)N[C@@H](c2cccc(C(F)(F)F)c2)C(C(=O)OC)=C1C	-	-	-	-	57	-	Full FLuc ctr=60
CN(Cc1nc2ccccc2c(=O)[nH]1)C(=O)C1CC(=O)N(c2cccc3ccccc23)C1 (stereo not given)	.	.	.	-	-	.
COc1ccc2cc3c(N)nn(C(=O)c4ccccc4Cl)c3nc2c1	65.3	-	-	-	92.6	93.3	Full FLuc ctr=50.6
